Test results: paper PMC3500602 (Free radical research, 2011)
pIC50: −log10 of the molar value. Each block holds one compound with its values, some of them ahead of it.

Experiments:
[1] = cited from earlier work; for SOD activity log kcat (O2^·−): cyt c assay, 0.05 M phosphate buffer, pH 7.8, 25 ± 1°C
[2] = system: human epithelial colorectal adenocarcinoma Caco-2; assay: WST-1-based cytotoxicity assay, Caco-2; type: cell-based; settings: read-out: IC50 values for MnPs in the absence of ascorbate; Caco-2, 96 h, WST-1, no ascorbate
SOD-deficient E. coli = settings: cited from earlier work; for efficacy in protecting SOD-deficient E. coli: ortho vs meta
[3] = Metal-centered reduction potential E1/2 for Mn^IIIP/Mn^IIP redox couple; type: physicochemical
[4] = system: four tumour cell lines (Caco-2, HCT116, 4T1 and Hela); assay: WST-1-based cytotoxicity assay, statements across the four tumour cell lines; settings: for cytotoxicity relative to MnTnHex-2-PyP^5+ in the presence of ascorbate: slopes of curves in Figure 5; for effect of low levels on the cell: Figures 5 and 6; for toxicity of MnP in its own right: absence of ascorbate, 30 µM MnP, HCT116, 4T1, Hela
[5] = cited from earlier work
[6] = plastic-backed silica-gel TLC plates, 1:1:8 = KNO3(sat):H2O:CH3CN; cited from earlier work
[7] = system: HCT116 human colorectal carcinoma cells; assay: Clonogenic assay, HCT116; type: cell-based; settings: HCT116, ascorbate 0.5 mM or MnTnHex-2-PyP^5+ 15 and 30 µM alone, 24 h
4T1 tumour cells = assay: LCMS/MS analysis of MnTnHex-2-PyP^5+ levels in 4T1 cells; type: in vitro ADME, mouse
Method in brief: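 4T1 cells at 1,440,000 per plate in 10 mL DMEM (high glucose, 10% FBS), attached 24 h (~80% confluence), then given 0.5 or 1 mM ascorbate, 5, 15 or 30 µM porphyrin, or combinations, for 24 h. PBS-rinsed, RIPA-lysed on ice, sonicated, spun; lysate porphyrin by LC-MS/MS normalised to Bradford protein. Intracellular concentration calculated assuming 2.19 µL cell volume/mg protein.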

[8] = system: 4T1 mouse breast carcinoma cells; assay: Clonogenic assay, 4T1; type: cell-based; settings: 4T1, ascorbate 1 mM or MnTnHex-2-PyP^5+ 15 and 30 µM alone, 24 h
[9] = MnTnHex-2-PyP^5+ levels in tumour and muscle by LCMS/MS; type: in vivo, Balb/c mice
Method in brief: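 Female Balb/c mice (6–8 weeks, ~22 g) bearing subcutaneous flank 4T1 tumours (10^6 cells), treated from ~200 mm3 for 15 days with porphyrin 1 mg/kg twice daily sc, with or without sodium ascorbate 2 g/kg twice daily ip given 1 h later. Tumour and opposite-leg muscle homogenised, deproteinised with 1% acetic acid in methanol, dried, reconstituted; porphyrin by LC-MS/MS, µM in homogenate.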

Caco-2 cells = assay: Identification of species involved in cytotoxicity; type: cell-based, human
Method in brief: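 Caco-2 cells at 10,000/well in alpha-MEM with 10% FBS; after 24 h at 37°C, 5% CO2, exposed to 30 µM Mn porphyrin, 3.3 mM ascorbate or both, with or without 1,500 units/mL catalase or 5 mM mannitol, for 96 h. Cells PBS-washed, WST-1 added for 2 h at 37°C, A450/595 read, % viability versus no-drug cells after cell-free blank subtraction.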

[10] = n-octanol-water partition coefficient, log Pow; type: physicochemical
[11] = Rate constant for the oxidation of Mn^IIP with oxygen; settings: estimated from Mn^IITM-4-PyP^4+ value and structure-activity relationship

SMILES: CC[n+]1ccccc1-c1c2nc(c(-c3cccc[n+]3CC)c3ccc([n-]3)c(-c3cccc[n+]3CC)c3nc(c(-c4cccc[n+]4CC)c4ccc1[n-]4)C=C3)C=C2.[Mn+3] [MnTE-2-PyP^5+, Mn(III) meso-tetrakis(N-ethylpyridinium-2-yl)porphyrin]
fold more potent SOD mimic than meta MnTE-3-PyP^5+ [1]: 10 fold
SOD activity log kcat (O2^·−) [1]: 7.76
pIC50 [2]: 3.33
efficacy in protecting SOD-deficient E. coli (SOD-deficient E. coli): equally efficacious
E1/2 difference relative to MnTnHex-2-PyP^5+ (less positive / more negative) [3]: ~ 100 mV
cytotoxicity relative to MnTnHex-2-PyP^5+ in the presence of ascorbate ([4]; 4T1, Hela): more cytotoxic
cytotoxicity relative to MnTnHex-2-PyP^5+ in the presence of ascorbate ([4]; HCT116, Caco-2): equally
effect of low levels on the cell [4]: beneficial

SMILES: CC[n+]1cccc(-c2c3nc(c(-c4ccc[n+](CC)c4)c4ccc([n-]4)c(-c4ccc[n+](CC)c4)c4nc(c(-c5ccc[n+](CC)c5)c5ccc2[n-]5)C=C4)C=C3)c1.[Mn+3] [MnTE-3-PyP^5+, Mn(III) meso-tetrakis(N-ethylpyridinium-3-yl)porphyrin, reference compound]
fold more accumulation within E. coli cell than MnTE-2-PyP^5+ (SOD-deficient E. coli): 10 fold
efficacy in protecting SOD-deficient E. coli (SOD-deficient E. coli): equally efficacious
fold more lipophilic than ortho MnTE-2-PyP^5+ [5]: 10 fold

SMILES: C[n+]1ccc(-c2c3nc(c(-c4cc[n+](C)cc4)c4ccc([n-]4)c(-c4cc[n+](C)cc4)c4nc(c(-c5cc[n+](C)cc5)c5ccc2[n-]5)C=C4)C=C3)cc1.[Mn+3] [MnTM-4-PyP^5+, Mn(III) meso-tetrakis(N-methylpyridinium-4-yl)porphyrin, reference compound]
SOD activity log kcat (O2^·−) [1]: 6.58
Lipophilicity Rf [6]: 0.064

MnP concentration in the cells relative to the medium (4T1 tumour cells; 30 µM MnP in medium): ~ 4 times
more MnP found within cells with MnP/ascorbate compared to MnP alone (4T1 tumour cells; 4T1 cells, depending on concentrations of ascorbate and porphyrin): ≤ 29%
enhancement of MnP accumulation by ascorbate in muscle ([9]; MnP/ascorbate vs MnP treated mice, muscle): 54%
enhancement of MnP accumulation by ascorbate in tumour ([9]; MnP/ascorbate vs MnP treated mice, tumour): 33%
accumulation in tumour relative to muscle from the opposite leg ([9]; MnTnHex-2-PyP^5+ 1 mg/kg twice daily sc, tissue homogenates): higher accumulation in tumour
SMILES: CCCCCC[n+]1ccccc1-c1c2nc(c(-c3cccc[n+]3CCCCCC)c3ccc([n-]3)c(-c3cccc[n+]3CCCCCC)c3nc(c(-c4cccc[n+]4CCCCCC)c4ccc1[n-]4)C=C3)C=C2.[Mn+3] [MnTnHex-2-PyP^5+, Mn(III) meso-tetrakis(N-n-hexylpyridinium-2-yl)porphyrin]
SOD activity log kcat (O2^·−) [1]: 7.48
pIC50 [2]: 3.77
ability to produce colonies, single agent [7]: did not affect
ability to produce colonies, single agent [8]: did not affect
toxicity of MnP in its own right [4]: exerted toxicity

SMILES: CCCCCC[n+]1cccc(-c2c3nc(c(-c4ccc[n+](CCCCCC)c4)c4ccc([n-]4)c(-c4ccc[n+](CCCCCC)c4)c4nc(c(-c5ccc[n+](CCCCCC)c5)c5ccc2[n-]5)C=C4)C=C3)c1.[Mn+3] [MnTnHex-3-PyP^5+, Mn(III) meso-tetrakis(N-n-hexylpyridinium-3-yl)porphyrin]
SOD activity log kcat (O2^·−) [1]: 6.64
pIC50 [2]: 3.85
toxicity of MnP by itself to Caco-2 cells (Caco-2 cells; Caco-2, 30 µM MnP, no ascorbate, Figure 9): less toxic
effect of mannitol on cytotoxicity (Caco-2 cells; Caco-2, 5 mM mannitol, 4 days): blocked significantly
accumulation within E. coli cell relative to MnTnHex-2-PyP^5+ (SOD-deficient E. coli; absence of exogenous reductant): several-fold more
fold more lipophilic than MnTnHex-2-PyP^5+ [10]: ~ 10 fold
E1/2 difference relative to MnTE-2-PyP^5+ (more negative) [3]: ~150 mV
E1/2 difference relative to MnTnHex-2-PyP^5+ (less positive / more negative) [3]: ~ 250 mV
toxicity of MnP in its own right [4]: not significantly toxic
effect of low levels on the cell [4]: beneficial

SMILES: CC[n+]1ccccc1-c1c2nc(c(-c3cccc[n+]3CC)c3ccc([n-]3)c(-c3cccc[n+]3CC)c3nc(c(-c4cccc[n+]4CC)c4ccc1[n-]4)C=C3)C=C2.[Mn+2] [Mn^IITE-2-PyP^4+]
rate constant for the reaction with O2 [11]: 80000 M⁻¹ s⁻¹
